Measured values taken from ChEMBL document CHEMBL3414543, “Novel series of benzoquinones with high potency against 5-lipoxygenase in human polymorphonuclear leukocytes” (Eur J Med Chem, 2015).

Tests used:
[1] = molecular target: T1, Polyunsaturated fatty acid 5-lipoxygenase (Homo sapiens, UniProt P09917); assay: Inhibition of 5-LOX in A23187-stimulated human blood PMNL assessed as reduction in lipoxygenase products formation in presence of arachidonic acid pre-incubated for 15 mins followed by stimulation with A23187 for 10 mins by RP-HPLC based cell based assay
T1 sequence (P09917 whole entry): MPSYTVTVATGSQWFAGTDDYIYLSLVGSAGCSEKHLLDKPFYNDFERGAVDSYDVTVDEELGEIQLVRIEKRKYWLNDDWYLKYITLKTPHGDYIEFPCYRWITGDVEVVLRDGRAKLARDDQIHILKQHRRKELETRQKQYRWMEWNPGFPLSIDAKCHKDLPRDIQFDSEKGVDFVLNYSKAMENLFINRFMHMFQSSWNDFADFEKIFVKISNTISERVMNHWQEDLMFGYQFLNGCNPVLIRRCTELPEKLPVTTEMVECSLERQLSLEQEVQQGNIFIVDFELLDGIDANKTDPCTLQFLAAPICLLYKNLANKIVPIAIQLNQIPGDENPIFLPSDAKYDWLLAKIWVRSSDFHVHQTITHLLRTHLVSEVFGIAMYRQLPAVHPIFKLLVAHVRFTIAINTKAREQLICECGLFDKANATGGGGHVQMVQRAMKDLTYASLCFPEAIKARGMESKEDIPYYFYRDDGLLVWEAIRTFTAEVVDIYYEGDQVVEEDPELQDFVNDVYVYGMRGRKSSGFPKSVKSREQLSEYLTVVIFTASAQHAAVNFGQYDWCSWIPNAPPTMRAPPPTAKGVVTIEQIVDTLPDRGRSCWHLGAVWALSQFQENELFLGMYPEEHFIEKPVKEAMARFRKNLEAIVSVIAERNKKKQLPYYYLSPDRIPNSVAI
Outline: (§1)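 Human PMNL (5 × 10⁶ in 1 ml PBS pH 7.4, 1 mg/ml glucose, 1 mM CaCl₂), preincubated 15 min at 37 °C with compound or 0.1% DMSO, then stimulated 10 min at 37 °C with A23187, with or without AA. 5-LO products measured. Values are mean ± S.E. of 3–4 independent experiments. IC₅₀ read graphically from 4–5 concentrations.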

[2] = molecular target: T2, Polyunsaturated fatty acid lipoxygenase ALOX12 (Homo sapiens) (UniProt P18054); assay: Inhibition of 12-LOX in human blood PMNL assessed as remaining activity by measuring 12-HETE synthesis at 10 uM
T2 sequence (whole entry): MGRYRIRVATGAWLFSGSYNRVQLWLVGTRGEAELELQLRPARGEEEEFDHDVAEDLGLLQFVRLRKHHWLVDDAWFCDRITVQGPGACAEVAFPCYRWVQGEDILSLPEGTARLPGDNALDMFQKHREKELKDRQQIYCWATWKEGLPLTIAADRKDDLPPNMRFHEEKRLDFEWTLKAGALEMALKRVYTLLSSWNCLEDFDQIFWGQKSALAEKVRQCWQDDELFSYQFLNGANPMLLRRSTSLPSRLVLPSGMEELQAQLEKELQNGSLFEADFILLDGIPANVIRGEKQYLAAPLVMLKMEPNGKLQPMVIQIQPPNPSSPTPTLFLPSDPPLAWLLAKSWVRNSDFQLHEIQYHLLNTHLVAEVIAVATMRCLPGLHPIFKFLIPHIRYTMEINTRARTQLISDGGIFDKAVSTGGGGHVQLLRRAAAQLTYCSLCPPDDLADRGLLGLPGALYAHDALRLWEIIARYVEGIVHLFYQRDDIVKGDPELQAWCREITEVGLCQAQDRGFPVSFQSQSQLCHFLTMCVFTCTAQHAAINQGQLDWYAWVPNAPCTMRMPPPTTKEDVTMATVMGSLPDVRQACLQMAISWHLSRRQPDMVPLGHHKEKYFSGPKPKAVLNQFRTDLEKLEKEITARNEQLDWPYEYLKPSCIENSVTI
Outline: (§2)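 PMNL isolated from heparinized blood of fasted healthy donors by dextran sedimentation and Nycoprep centrifugation, with hypotonic lysis of erythrocytes. Cells at 5 × 10⁶ in 1 ml PBS pH 7.4 with 1 mg/ml glucose and 1 mM CaCl₂, preincubated 15 min at 37 °C with compound or 0.1% DMSO vehicle, then stimulated 10 min at 37 °C. 12-HETE or 15-HETE formation measured.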

[3] = molecular target: T3, Polyunsaturated fatty acid lipoxygenase ALOX15 (Homo sapiens) (UniProt P16050); assay: Inhibition of 15-LOX-1 in human blood PMNL assessed as remaining activity by measuring 15-HETE synthesis at 10 uM; outline: as §2
T3 sequence (whole entry): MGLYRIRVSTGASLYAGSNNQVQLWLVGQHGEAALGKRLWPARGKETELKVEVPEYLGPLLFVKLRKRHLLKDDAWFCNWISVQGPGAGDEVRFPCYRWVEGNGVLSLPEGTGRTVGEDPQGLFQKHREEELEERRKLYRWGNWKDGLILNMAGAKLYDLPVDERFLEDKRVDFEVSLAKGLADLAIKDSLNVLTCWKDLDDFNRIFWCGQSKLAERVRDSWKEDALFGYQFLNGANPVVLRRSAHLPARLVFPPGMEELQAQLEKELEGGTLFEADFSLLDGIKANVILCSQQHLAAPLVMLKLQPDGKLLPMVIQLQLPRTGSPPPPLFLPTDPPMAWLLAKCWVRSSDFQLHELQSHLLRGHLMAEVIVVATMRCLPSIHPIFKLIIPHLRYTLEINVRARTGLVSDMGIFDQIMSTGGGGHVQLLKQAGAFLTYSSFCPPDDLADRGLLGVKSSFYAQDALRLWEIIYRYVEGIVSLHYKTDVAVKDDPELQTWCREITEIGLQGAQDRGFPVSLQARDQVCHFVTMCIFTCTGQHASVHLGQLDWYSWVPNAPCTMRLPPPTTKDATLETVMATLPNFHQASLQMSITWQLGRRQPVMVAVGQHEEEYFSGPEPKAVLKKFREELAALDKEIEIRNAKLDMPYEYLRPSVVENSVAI

[4] = molecular target: T1, Polyunsaturated fatty acid 5-lipoxygenase; assay: Inhibition of 5-LOX in A23187-stimulated human blood PMNL assessed as reduction in lipoxygenase products formation pre-incubated for 15 mins followed by stimulation with A23187 for 10 mins by RP-HPLC based cell based assay; outline: as §1
[5] = molecular target: T1, Polyunsaturated fatty acid 5-lipoxygenase; assay: Inhibition of human recombinant 5-LOX expressed in Escherichia coli BL21 incubated for 10 mins in presence of arachidonic acid by RP-HPLC based cell-free assay
Outline: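 Recombinant human 5-LO, semi-purified from a 40,000 × g lysate supernatant on ATP-agarose, diluted in ice-cold PBS with 1 mM EDTA and 1 mM ATP. Preincubated 10 min at 4 °C with compound or 0.1% DMSO, warmed 30 s at 37 °C, then started with 2 mM CaCl₂ plus 20 µM AA. Reaction 10 min at 37 °C, stopped with cold methanol, products by RP-HPLC. IC₅₀ from 4–5 concentrations.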

[6] = molecular target: T4, Polyunsaturated fatty acid 5-lipoxygenase (Homo sapiens) (UniProt P09917); assay: Inhibition of 5-LOX in A23187-stimulated human blood PMNL assessed as remaining activity by measuring lipoxygenase products formation at 10 uM in presence of arachidonic acid pre-incubated for 15 mins followed by stimulation with A23187 for 10 mins by RP-HPLC based cell based assay; outline: as §1
T4 sequence (whole entry): T1 sequence (P09917 whole entry)

IC50 [1] [nM] | Activity [2] [%] | Activity [3] [%] | IC50 [4] [nM] | IC50 [5] [nM] | Activity [6] [%] | Compound
7100 | 76 | 90 | 2000 | 180 | – | CCCCCCCCCCC1=C(O)C(=O)C=C(O)C1=O
1300 | 138 | 131 | 680 | 3800 | – | CCCCCCCCCCCC1=C(O)C(=O)C=C(OC)C1=O [5-O-METHYLEMBELIN]
590 | 161 | 93.4 | 200 | 930 | – | CCCCCCCCCCCC1=C(OC)C(=O)C=C(OC)C1=O
– | 0.91 | 5.2 | – | – | – | N#C/C(=C\c1ccc(O)c(O)c1)C(=O)OC/C=C/c1ccccc1
990 | 18.6 | 91.7 | 330 | 2600 | – | CCCCCCC1=C(OC)C(OC)=CC(=O)C1=O
4700 | 84.3 | 124 | 2500 | 220 | – | CCCCCCCCCCCCCC1=C(O)C(=O)C=C(O)C1=O [Rapanone]
1700 | 144 | – | 600 | 1800 | – | CCCCCCCCCCC1=C(OC)C(=O)C=C(OC)C1=O
310 | 58.8 | 84.1 | 230 | 260 | – | CCCCCCCCCCCCCC1=C(OC)C(=O)C=C(OC)C1=O
2700 | 122 | 123 | 590 | 4300 | – | CCCCCCCCCCC1=C(O)C(=O)C=C(OC)C1=O
1400 | 102 | 101 | 320 | 2600 | – | CCCCCCC1=C(OC)C(=O)C=C(OC)C1=O
490 | 114 | 116 | 270 | 420 | – | CCCCCCCCCCCCCCC1=C(O)C(=O)C=C(OC)C1=O
570 | 89.6 | 123 | 320 | 1200 | – | CCCCCCCCC1=C(OC)C(=O)C=C(OC)C1=O
390 | 72.8 | 125 | 380 | 600 | – | COC1=CC(=O)C(=O)C(C/C=C(\C)CCC=C(C)C)=C1OC
5100 | 101 | 139 | 3100 | 170 | – | CCCCCCCCCCCCCCC1=C(O)C(=O)C=C(O)C1=O
1200 | 139 | 136 | 310 | 1700 | – | COC1=CC(=O)C(OC)=C(C/C=C(\C)CC/C=C(\C)CCC=C(C)C)C1=O
2400 | 108 | 122 | 1900 | 5600 | – | COC1=CC(=O)C(O)=C(C/C=C(\C)CC/C=C(\C)CCC=C(C)C)C1=O
490 | 138 | 127 | 630 | 610 | – | CCCCCCCCCCCCC1=C(OC)C(=O)C=C(OC)C1=O
90 | 87.3 | 139 | 120 | 40 | – | CCCCCCCCCCCCCCC1=C(OC)C(OC)=CC(=O)C1=O
860 | 87.3 | 115 | 390 | 270 | – | CCCCCCCCCCCCCCCC1=C(OC)C(=O)C=C(OC)C1=O
1100 | 148 | 116 | 560 | 740 | – | CCCCCCCCCCCCC1=C(O)C(=O)C=C(OC)C1=O
820 | 59.3 | 102 | 380 | 330 | – | CCCCCCCCC1=C(OC)C(OC)=CC(=O)C1=O
1600 | 90.3 | 127 | 450 | 3300 | – | COC1=CC(=O)C(OC)=C(C/C=C(\C)CCC=C(C)C)C1=O
3900 | 90.6 | 65.1 | 4600 | 170 | – | CCCCCCCCCCCCC1=C(O)C(=O)C=C(O)C1=O
100 | 211 | 174 | 150 | 300 | – | COC1=CC(=O)C(=O)C(C/C=C(\C)CC/C=C(\C)CCC=C(C)C)=C1OC
7900 | 103 | 103 | 3400 | 3300 | – | CCCCC1=C(OC)C(=O)C=C(OC)C1=O
1400 | 84.5 | 116 | 290 | 210 | – | CCCCCCCCCCCCCCC1=C(OC)C(=O)C=C(OC)C1=O
> 10000 | 87.7 | 103 | 4300 | 230 | 61.7 | CCCCCCCCCCCCCCCC1=C(O)C(=O)C=C(O)C1=O

Compound | IC50 [1] [nM] | Activity [2] [%] | Activity [3] [%] | IC50 [4] [nM] | IC50 [5] [nM] | Activity [6] [%]
CCCCCCCCCCCCCCCC1=C(O)C(=O)C=C(OC)C1=O | 860 | 92.8 | 103 | 390 | 270 | –
CCCCCCCCCCCCCC1=C(O)C(=O)C=C(OC)C1=O [Sorgoleone-364] | 2300 | 73.2 | 88.1 | 770 | 920 | –
